Experiments:
Type in all cases: functional
SR = test: Growth inhibition of human SR cells incubated for 48 hrs by sulforhodamine B assay
Summary of the method: (§1)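 NCI 60 human tumour cell line panel, five-dose study at 0.01, 0.1, 1, 10 and 100 µM, 48 h incubation. Sulforhodamine B protein-binding dye end point. GI50 (50% decrease in net cell growth), TGI (total growth inhibition) and LC50 (net 50% loss of initial cells) read from log concentration versus % growth inhibition curves.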

A549 = test: Growth inhibition of human A549/ATCC cells incubated for 48 hrs by sulforhodamine B assay; settings: A549, 48 h
Summary of the method: (§2)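 NCI-60 five-dose screen at 0.01, 0.1, 1, 10 and 100 µM, 48 h incubation, sulforhodamine B end point. GI50 (50% decrease in net growth), TGI (total growth inhibition) and LC50 (net 50% loss of initial cells) taken from log concentration versus % growth inhibition curves.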

HOP-92 = test: Growth inhibition of human HOP92 cells incubated for 48 hrs by sulforhodamine B assay; settings: HOP-92, 48 h; summary of the method: as §2
NCI-H226 = test: Growth inhibition of human NCI-H226 cells incubated for 48 hrs by sulforhodamine B assay; settings: NCI-H226, 48 h; summary of the method: as §2
COLO 205 = test: Growth inhibition of human COLO205 cells incubated for 48 hrs by sulforhodamine B assay; settings: COLO 205, 48 h; summary of the method: as §2
HCC 2998 = test: Growth inhibition of human HCC2998 cells incubated for 48 hrs by sulforhodamine B assay; settings: HCC 2998, 48 h; summary of the method: as §2
SW-620 = test: Growth inhibition of human SW620 cells incubated for 48 hrs by sulforhodamine B assay; settings: SW-620, 48 h; summary of the method: as §1
SF-268 = test: Growth inhibition of human SF268 cells incubated for 48 hrs by sulforhodamine B assay; settings: SF-268, 48 h; summary of the method: as §1
SNB-19 = test: Growth inhibition of human SNB19 cells incubated for 48 hrs by sulforhodamine B assay; settings: SNB-19, 48 h; summary of the method: as §1
SNB-75 = test: Growth inhibition of human SNB75 cells incubated for 48 hrs by sulforhodamine B assay; settings: SNB-75, 48 h; summary of the method: as §1
M14 = test: Growth inhibition of human M14 cells incubated for 48 hrs by sulforhodamine B assay; settings: M14, 48 h; summary of the method: as §2
MDA-MB-435 = test: Growth inhibition of human MDA-MB-435 cells incubated for 48 hrs by sulforhodamine B assay; settings: MDA-MB-435, 48 h; summary of the method: as §2
SK-MEL-2 = test: Growth inhibition of human SK-MEL-2 cells incubated for 48 hrs by sulforhodamine B assay; settings: SK-MEL-2, 48 h; summary of the method: as §1
SK-MEL-5 = test: Growth inhibition of human SK-MEL-5 cells incubated for 48 hrs by sulforhodamine B assay; settings: SK-MEL-5, 48 h; summary of the method: as §1
UACC-62 = test: Growth inhibition of human UACC62 cells incubated for 48 hrs by sulforhodamine B assay; settings: UACC-62, 48 h; summary of the method: as §1
OVCAR-5 = test: Growth inhibition of human OVCAR5 cells incubated for 48 hrs by sulforhodamine B assay; settings: OVCAR-5, 48 h; summary of the method: as §2
NCI/ADR-RES = test: Growth inhibition of human NCI/ADR-RES cells incubated for 48 hrs by sulforhodamine B assay; summary of the method: as §2
SK-OV-3 = test: Growth inhibition of human SKOV3 cells incubated for 48 hrs by sulforhodamine B assay; settings: SK-OV-3, 48 h; summary of the method: as §1
RXF 393 = test: Growth inhibition of human RXF393 cells incubated for 48 hrs by sulforhodamine B assay; settings: RXF 393, 48 h; summary of the method: as §1
TK-10 = test: Growth inhibition of human TK10 cells incubated for 48 hrs by sulforhodamine B assay; settings: TK-10, 48 h; summary of the method: as §1
PC-3 = test: Growth inhibition of human PC3 cells incubated for 48 hrs by sulforhodamine B assay; settings: PC-3, 48 h; summary of the method: as §2
MCF7 = test: Growth inhibition of human MCF7 cells incubated for 48 hrs by sulforhodamine B assay; settings: MCF7, 48 h; summary of the method: as §2
MDA-MB-231 = test: Growth inhibition of human MDA-MB-231 cells incubated for 48 hrs by sulforhodamine B assay; settings: MDA-MB-231, 48 h; summary of the method: as §2
T47D = test: Growth inhibition of human T47D cells incubated for 48 hrs by sulforhodamine B assay; summary of the method: as §1
MDA-MB-468 = test: Growth inhibition of human MDA-MB-468 cells incubated for 48 hrs by sulforhodamine B assay; settings: MDA-MB-468, 48 h; summary of the method: as §2
SF-539 = test: Anticancer activity against human SF539 cells assessed as cell growth at 10 uM after 48 hrs by sulforhodamine B assay relative to control; settings: SF-539, 48 h, read-out: Activity
Summary of the method: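 Single-dose NCI-60 panel screen: compound added at 10 µM and the culture incubated 48 h. The end point was read by protein staining with sulforhodamine B. The value is percent growth of treated cells relative to untreated control cells, reported as a mean graph across the panel.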

[1] = read-out: LC50 (the source's name)

C=C1CC[C@@H]2[C@](C)(COC(C)=O)[C@H](OC(C)=O)CC[C@@]2(C)[C@H]1CC(Nc1ccc(S(=O)(=O)Nc2cc(C)on2)cc1)C1=CCOC1=O (some centres undefined)
GI50 (SR): 370 nM
TGI (SR): 3.36 µM
CC50 (SR; [1]): > 100 µM
GI50 (A549): 4.75 µM
TGI (A549): 15.4 µM
CC50 (A549; [1]): 42.2 µM
GI50 (HOP-92): 3.07 µM
TGI (HOP-92): 8 µM
CC50 (HOP-92; [1]): 28 µM
GI50 (NCI-H226): 1810 nM
TGI (NCI-H226): 3.85 µM
GI50 (COLO 205): 1970 nM
TGI (COLO 205): 4.34 µM
CC50 (COLO 205; [1]): 9.55 µM
GI50 (HCC 2998): 2140 nM
TGI (HCC 2998): 4.05 µM
CC50 (HCC 2998; [1]): 7.64 µM
GI50 (SW-620): 1320 nM
TGI (SW-620): 2910 nM
CC50 (SW-620; [1]): 6.44 µM
GI50 (SF-268): 2350 nM
TGI (SF-268): 6.11 µM
CC50 (SF-268; [1]): 32.9 µM
GI50 (SNB-19): 3.12 µM
TGI (SNB-19): 12.2 µM
CC50 (SNB-19; [1]): 46.4 µM
GI50 (SNB-75): 2030 nM
TGI (SNB-75): 11.5 µM
CC50 (SNB-75; [1]): 33.9 µM
GI50 (M14): 1690 nM
TGI (M14): 4.17 µM
CC50 (M14; [1]): 10.8 µM
GI50 (MDA-MB-435): 1740 nM
TGI (MDA-MB-435): 4.37 µM
CC50 (MDA-MB-435; [1]): 12.5 µM
GI50 (SK-MEL-2): 2040 nM
TGI (SK-MEL-2): 4.4 µM
CC50 (SK-MEL-2; [1]): 9.49 µM
GI50 (SK-MEL-5): 2110 nM
TGI (SK-MEL-5): 4.65 µM
CC50 (SK-MEL-5; [1]): 11.7 µM
GI50 (UACC-62): 2130 nM
TGI (UACC-62): 7.06 µM
CC50 (UACC-62; [1]): 30.5 µM
GI50 (OVCAR-5): 2160 nM
LC50 (concentration causing net 50% loss of initial cells) (OVCAR-5): 7.61 µM
TGI (OVCAR-5): 4.05 µM
GI50 (NCI/ADR-RES): 2410 nM
LC50 (concentration giving net 50% loss of initial cells) (NCI/ADR-RES): > 100 µM
TGI (NCI/ADR-RES): 12 µM
GI50 (SK-OV-3): 11 µM
TGI (SK-OV-3): 23.1 µM
CC50 (SK-OV-3; [1]): 48.6 µM
GI50 (RXF 393): 2050 nM
TGI (RXF 393): 3.84 µM
CC50 (RXF 393; [1]): 7.22 µM
GI50 (TK-10): 3.04 µM
TGI (TK-10): 7.11 µM
CC50 (TK-10; [1]): 23.8 µM
GI50 (PC-3): 1980 nM
TGI (PC-3): 4.31 µM
CC50 (PC-3; [1]): 9.4 µM
GI50 (MCF7): 590 nM
TGI (MCF7): 2760 nM
GI50 (MDA-MB-231): 2220 nM
LC50 (concentration giving net 50% loss of initial cells) (MDA-MB-231): 17.1 µM
TGI (MDA-MB-231): 5.11 µM
GI50 (T47D): 2800 nM
TGI (T47D): 7.37 µM
CC50 (T47D; [1]): > 100 µM
GI50 (MDA-MB-468): 1490 nM
TGI (MDA-MB-468): 3.29 µM
CC50 (MDA-MB-468; [1]): 7.27 µM
growth at 10 µM (SF-539): 6.3%
